According to ChEMBL document CHEMBL3763093, “The molecular structure of thio-ether fatty acids influences PPAR-dependent regulation of lipid metabolism” (Bioorg Med Chem, 2016):
Activity calls are given as the source filed them. No cut-off for these calls is given here.

What was measured:
[1] = Effect on fatty acid composition in human myotubes assessed as change in intracellular MUFA level at 10 uM after 96 hrs relative to DMSO control; type: functional
In short: (§1)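 Differentiated human myotubes (7 days) treated 96 h with 10 or 30 μM compound or DMSO 0.1% (two controls). Cells washed, harvested, lipids extracted and methylated (methanol, sulfuric acid, 90 °C, 1 h); FA methyl esters quantified by GC with C21:0 internal standard, peaks confirmed by standards and GC/MS; values as mol % of intracellular fatty acids.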

[2] = Effect on fatty acid composition in human myotubes assessed as intracellular TTA level at 10 uM after 96 hrs; type: functional; in short: as §1
[3] = Effect on fatty acid composition in human myotubes assessed as intracellular dTTA level at 30 uM after 96 hrs; type: functional; in short: as §1
[4] = Effect on fatty acid composition in human myotubes assessed as intracellular PUFA n-9 level at 30 uM after 96 hrs (Rvb= 1.78%); type: functional; in short: as §1
[5] = Effect on total fatty acid level in human myotubes assessed as per mg of protein at 10 to 30 uM; type: ADME
[6] = Effect on fatty acid composition in human myotubes assessed as intracellular MUFA level at 10 uM after 96 hrs (Rvb= 41.04%); type: functional; in short: as §1
[7] = Effect on fatty acid composition in human myotubes assessed as intracellular PUFA n-6 level at 10 uM after 96 hrs (Rvb= 13.41%); type: functional; in short: as §1
[8] = target: T1, Peroxisome proliferator-activated receptor (Homo sapiens) (UniProt P37231+Q07869+Q03181); assay: Agonist activity at PPAR in human myotubes assessed as CPT1A mRNA expression at 30 uM after 96 hrs by qPCR analysis relative to control
In short: (§2)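 Myotubes from satellite cells of abdominal muscle biopsies of healthy donors, differentiated 7 days, then exposed 96 h to test lipids (30 μM) vs DMSO 0.1%. Total RNA isolated (RIN ≥7), reverse transcribed, real-time PCR with gene-specific primers; expression expressed relative to DMSO control.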

[9] = Induction of fatty acid oxidation in human myotubes using [14C]oleic acid as substrate at 30 uM preincubated for 96 hrs followed by substrate addition incubated for 4 hrs by liquid scintillation analysis relative to control; type: functional
In short: (§3)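 Myotubes differentiated 7 days were pretreated 96 h with 10 or 30 μM compound, 10 nM GW501516 or DMSO 0.1%, then given [1-14C]oleic acid (0.5 μCi/mL, 100 μM) in DPBS with HEPES 10 mM and L-carnitine 1 mM, 4 h at 37 °C. Trapped CO2 and cell-associated label counted by scintillation; uptake = CO2 + CA; Bradford protein; % of DMSO basal; n = 8–15.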

[10] = target: T1, Peroxisome proliferator-activated receptor (Homo sapiens); assay: Agonist activity at PPAR in human myotubes assessed as ANGPTL4 mRNA expression at 30 uM after 96 hrs by qPCR analysis relative to control; in short: as §2
[11] = target: T1, Peroxisome proliferator-activated receptor (Homo sapiens); assay: Agonist activity at PPAR in human myotubes assessed as CD36 mRNA expression at 30 uM after 96 hrs by qPCR analysis relative to control; in short: as §2
[12] = Effect on fatty acid composition in human myotubes assessed as intracellular PUFA n-6 level at 30 uM after 96 hrs (Rvb= 13.41%); type: functional; in short: as §1
[13] = Effect on fatty acid composition in human myotubes assessed as change in intracellular MUFA level at 30 uM after 96 hrs relative to DMSO control; type: functional; in short: as §1
[14] = Effect on fatty acid composition in human myotubes assessed as change in intracellular SFA level at 30 uM after 96 hrs relative to DMSO control; type: functional; in short: as §1
[15] = Effect on fatty acid composition in human myotubes assessed as intracellular SFA level at 10 uM after 96 hrs (Rvb= 36.16%); type: functional; in short: as §1
Homo sapiens [16] = species: Homo sapiens; assay: Induction of fatty acid oxidation in human myotubes using [14C]oleic acid as substrate preincubated for 96 hrs followed by substrate addition incubated for 4 hrs by liquid scintillation analysis; type: functional; in short: as §3
[17] = Effect on fatty acid composition in human myotubes assessed as change in intracellular SFA level at 10 uM after 96 hrs relative to DMSO control; type: functional; in short: as §1
[18] = Effect on fatty acid composition in human myotubes assessed as intracellular SFA level at 30 uM after 96 hrs (Rvb= 36.16%); type: functional; in short: as §1
[19] = Effect on protein level in human myotubes at 10 to 30 uM; type: ADME
[20] = Effect on fatty acid composition in human myotubes assessed as intracellular PUFA n-3 level at 30 uM after 96 hrs (Rvb= […]); type: functional; in short: as §1
[21] = Effect on fatty acid composition in human myotubes assessed as intracellular dTTA level at 10 uM after 96 hrs; type: functional; in short: as §1
[22] = Effect on fatty acid composition in human myotubes assessed as intracellular TTA level at 30 uM after 96 hrs; type: functional; in short: as §1
[23] = Effect on fatty acid composition in human myotubes assessed as intracellular MUFA level at 30 uM after 96 hrs (Rvb= 41.04%); type: functional; in short: as §1
[24] = target: T1, Peroxisome proliferator-activated receptor (Homo sapiens); assay: Agonist activity at PPAR in human myotubes assessed as FABP3 mRNA expression at 30 uM after 96 hrs by qPCR analysis relative to control; in short: as §2
[25] = Effect on fatty acid composition in human myotubes assessed as intracellular PUFA n-9 level at 10 uM after 96 hrs (Rvb= 1.78%); type: functional; in short: as §1
[26] = Effect on fatty acid composition in human myotubes assessed as intracellular PUFA n-3 level at 10 uM after 96 hrs (Rvb= 7.47%); type: functional; in short: as §1
Homo sapiens [27] = species: Homo sapiens; assay: Effect on intracellular [14C]oleic acid uptake in human myotubes at 10 to 30 uM preincubated for 96 hrs followed by substrate addition incubated for 4 hrs by liquid scintillation analysis; type: functional, cell-based; in short: as §3

fold change (FC) [8]: 5
fold change (FC) [10]: < 20
Activity [11]: Active
Activity [24]: Active
SMILES: CCCCCCCCCCCCCCSCC(=O)O [TETRADECYLTHIOACETIC ACID]
Activity [1]: -14.6%
Activity [2]: 13.02 mol%
Activity [3]: 1.28 mol%
Activity [4]: 1.73 mol%
Activity [5]: Non-toxic
Activity [6]: 35.09 mol%
Activity [7]: 14.34 mol%
fold change (FC) [9]: 3
Activity [12]: 11.78 mol%
Activity [13]: -30.8%
Activity [14]: -49.4%
Activity [15]: 26.24 mol%
Activity (Homo sapiens [16]): Dose-dependent effect
Activity [17]: -27.2%
Activity [18]: 18.25 mol%
Activity [19]: Non-toxic
Activity [20]: 6.62 mol%
Activity [21]: 1.11 mol%
Activity [22]: 31.81 mol%
Activity [23]: 28.44 mol%
Activity [25]: 2.2 mol%
Activity [26]: 7.86 mol%
Activity (Homo sapiens [27]): inactive
